{"source": "ChEMBL document CHEMBL3813647", "about": "“Discovery of an Orally Active and Liver-Targeted Prodrug of 5-Fluoro-2'-Deoxyuridine for the Treatment of Hepatocellular Carcinoma” (J Med Chem, 2016)", "key": {"[1]": {"system": "Liver", "experiment": "AUC (infinity) in Sprague-Dawley rat liver assessed as (S)-2-((R)-(((2R,3S,5R)-5-(5-fluoro-2,4-dioxo-3,4-dihydropyrimidin-1(2H)-yl)-3-hydroxytetrahydrofuran-2-yl)methoxy)(2-methylbenzyloxy)phosphorylamino)propanoate formation at 52.17 mg/kg administered through oral gavage measured up to 24 hrs by HPLC-MS/MS analysis", "format": "ADME, organism-based", "parameters": "dose 52.17 mg/kg, route oral, time infinity", "settings": "in vivo", "in_short": "(§1)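 Male Sprague-Dawley rats (220 ± 20 g), single gavage of 0.096 mmol/kg. FDUR was dosed in H2O; the prodrugs were dosed in 20% hydroxypropyl-β-cyclodextrin. n = 3 per time point, sampled at 0.25–24 h. Plasma (EDTA-K2, cardiac puncture) and freeze-clamped liver were homogenized in 20 mM EDTA-K2/70% MeOH. Analytes measured by HPLC-MS/MS in ESI negative mode.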"}, "[2]": {"system": "H22", "experiment": "Antitumor activity against mouse H22 cells implanted in KM mouse assessed as tumor growth inhibition at 65 mg/kg administered daily through oral gavage after 8 days", "format": "functional", "settings": "192 h", "in_short": "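Syngeneic H22 hepatoma: 2 × 10⁶ cells injected s.c. in the axilla (0.9% saline) of female KM mice, n = 10 per group. From day 2, daily oral gavage for 8 days. Test agent given in 35% PEG400; sorafenib suspended in 0.5% CMC-Na. Tumor weight taken on day 8; inhibition rate calculated versus the vehicle group.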"}, "[3]": {"system": "Liver", "experiment": "Cmax in Sprague-Dawley rat liver assessed as FdUMP formation at 52.17 mg/kg administered through oral gavage measured up to 24 hrs by HPLC-MS/MS analysis", "format": "ADME, organism-based", "parameters": "dose 52.17 mg/kg, route oral", "settings": "in vivo", "in_short": "as §1"}, "[4]": {"experiment": "Half life in human plasma by HPLC-MS/MS analysis", "format": "ADME, cell-free", "in_short": "(§2)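 Compound at 1 μg/mL final in dog or human plasma, 37 °C. Sampled at 0–24 h and quenched with ice-cold MeOH containing internal standard. Parent measured by LC-MS/MS in ESI negative mode; t1/2 calculated from percent remaining versus 0 h.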"}, "[5]": {"system": "Liver", "experiment": "Cmax in Sprague-Dawley rat liver assessed as FDUR formation at 52.17 mg/kg administered through oral gavage measured up to 24 hrs by HPLC-MS/MS analysis", "format": "ADME, organism-based", "parameters": "dose 52.17 mg/kg, route oral", "settings": "in vivo", "in_short": "as §1"}, "[6]": {"system": "Mus musculus", "experiment": "Toxicity in KM mouse implanted with mouse H22 cells assessed as body weight level at 260 mg/kg administered daily through oral gavage after 8 days (reference value: 21.7 to 22.3 g)", "format": "organism-based", "settings": "in vivo, 192 h"}, "[7]": {"experiment": "Half life in dog plasma by HPLC-MS/MS analysis", "format": "ADME, cell-free, Canis lupus familiaris", "in_short": "as §2"}, "[8]": {"experiment": "Cytotoxicity against human LO2 cells assessed as reduction in cell viability after 72 hrs by MTT assay", "format": "cell-based", "settings": "L02, 72 h", "in_short": "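Cells in RPMI-1640 with 10% FBS, seeded at 4 × 10³ per well and attached for 24 h. Compound (DMSO ≤0.5% final) added for 72 h at 37 °C, 5% CO2. Viability read by MTT. IC50 set against 0.5% DMSO-treated cells taken as 100% viable. Mean of two independent experiments, each run in triplicate.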"}, "[9]": {"system": "Liver", "experiment": "AUC (infinity) in Sprague-Dawley rat liver assessed as FDUR formation at 52.17 mg/kg administered through oral gavage measured up to 24 hrs by HPLC-MS/MS analysis", "format": "ADME, organism-based", "parameters": "dose 52.17 mg/kg, route oral, time infinity", "settings": "in vivo", "in_short": "as §1"}, "[10]": {"system": "Liver", "experiment": "Drug metabolism in Sprague-Dawley rat liver S9 fraction assessed as (S)-2-((R)-(((2R,3S,5R)-5-(5-fluoro-2,4-dioxo-3,4-dihydropyrimidin-1(2H)-yl)-3-hydroxytetrahydrofuran-2-yl)methoxy)(2-methylbenzyloxy)phosphorylamino)propanoate formation at 20 ug/mL after 20 mins by HPLC-MS/MS analysis", "format": "ADME, subcellular", "settings": "s9, 20 min, TDE = time-dependent effect", "in_short": "(§3)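 Rat liver S9 (10 mg/mL) incubated with compound at 20 μg/mL. Parent, intermediate A and FdUMP followed over time by HPLC-MS/MS. Negative control run without NADPH.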"}, "[11]": {"system": "Plasma", "experiment": "Cmax in Sprague-Dawley rat plasma assessed as FDUR formation at 52.17 mg/kg administered through oral gavage measured up to 24 hrs by HPLC-MS/MS analysis", "format": "ADME, organism-based", "parameters": "dose 52.17 mg/kg, route oral", "settings": "in vivo", "in_short": "as §1"}, "[12]": {"system": "Mus musculus", "experiment": "Toxicity in KM mouse assessed as damage to heart at 2 to 3 g/kg, administered through oral gavage after 15 days", "settings": "in vivo, 360 h"}, "[13]": {"system": "Liver", "experiment": "AUC (infinity) in Sprague-Dawley rat liver assessed as FdUMP formation at 52.17 mg/kg administered through oral gavage measured up to 24 hrs by HPLC-MS/MS analysis", "format": "ADME, organism-based", "parameters": "dose 52.17 mg/kg, route oral, time infinity", "settings": "in vivo", "in_short": "as §1"}, "[14]": {"system": "Liver", "experiment": "Drug metabolism in Sprague-Dawley rat liver S9 fraction assessed as FdUMP formation at 20 ug/mL after 20 mins by HPLC-MS/MS analysis in absence of NADPH", "format": "ADME", "settings": "s9, 20 min", "in_short": "as §3"}}, "data": [{"compound": "Cc1ccccc1CO[P@](=O)(N[C@@H](C)C(=O)OC(C)C)OC[C@H]1O[C@@H](n2cc(F)c(=O)[nH]c2=O)C[C@@H]1O", "values": [{"measurement": "AUC", "setting": "[1]", "result": 5509, "unit": "ng·h/g"}, {"measurement": "inhibition in vivo at 65 mg/kg", "setting": "[2]", "result": 44.2, "unit": "%"}, {"measurement": "Cmax", "setting": "[3]", "result": 340, "unit": "ng/g"}, {"measurement": "half-life", "setting": "[4]", "result": "> 24", "unit": "h"}, {"measurement": "Cmax", "setting": "[5]", "result": 747, "unit": "ng/g"}, {"measurement": "Activity", "setting": "[6]", "result": 22.3, "unit": "g"}, {"measurement": "half-life", "setting": "[7]", "result": "> 24", "unit": "h"}, {"measurement": "IC50", "setting": "[8]", "result": 412, "unit": "µM"}, {"measurement": "AUC", "setting": "[9]", "result": 1541, "unit": "ng·h/g"}, {"measurement": "Drug metabolism", "setting": "[10]", "result": "tde"}, {"measurement": "Cmax", "setting": "[11]", "result": 17, "unit": "ng/mL"}, {"measurement": "Activity", "setting": "[12]", "result": "Non-toxic"}, {"measurement": "AUC", "setting": "[13]", "result": 543, "unit": "ng·h/g"}, {"measurement": "Drug metabolism", "setting": "[14]", "result": "metabolite_notdetected"}]}]}
